Experimental data taken from ChEMBL document CHEMBL5113474, “Triazole-substituted phenylboronic acids as tunable lead inhibitors of KPC-2 antibiotic resistance” (Eur J Med Chem, 2022).
Values after ≈ are worked out from the molar mass of the structure shown.

Legend:
Bacteria = assay: Inhibition of bacterial beta-lactamase KPC-2 expressed in Escherichia coli BL21 (DE3) using nitrocefin as substrate at 1 uM by spectrophotometric analysis relative to control
How it was run: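 Purified recombinant KPC-2 tested against the chromogenic β-lactam nitrocefin at 1 µM inhibitor. Hydrolysis was followed as the rise in absorbance at 482 nm (ε482 = 17,400 M-1 cm-1). Activity is expressed as percent inhibition relative to an uninhibited control.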

Escherichia coli [1] = format: functional, BL21 (DE3); conditions: time 16-18 hrs
[2] = Inhibition of bacterial beta-lactamase KPC-2 expressed in Escherichia coli BL21 (DE3) using nitrocefin as substrate assessed as inhibition constant by Cheng-Prusoff equation analysis; parameters: species or system Bacteria
[3] = Cytotoxicity against HEK293 cells assessed as cell viability at 5 to 50 ug/ml incubated for 24 hrs by MTT assay relative to control; conditions: human, at 5 to 50 µg/mL
[4] = Cytotoxicity against HEK293 cells assessed as cell viability at 5 to 50 ug/ml incubated for 24 hrs in presence of cefotaxime by MTT assay relative to control; conditions: human, at 5 to 50 µg/mL
Escherichia coli [5] = assay: microbe, parasite or virus in culture; format: functional; conditions: BL21 (DE3), dose 50 µg/ml, time 16-20 hrs
Escherichia coli [6] = assay: microbe, parasite or virus in culture; format: functional; conditions: BL21 (DE3), dose 50 µg/ml, time 16-20 hrs; remark: listed apart in the source
Escherichia coli [7] = assay: Antibacterial activity against Escherichia coli NCTC10418; format: functional
physchem = conditions: 0.1 M phosphate buffer, pH 4.3
[8] = Inhibition of class C […]beta-lactamase AmpC (unknown origin); parameters: species or system Bacteria
Escherichia coli [9] = assay: microbe, parasite or virus in culture; format: functional; conditions: BL21 (DE3), dose 5 µg/ml, time 16-20 hrs
Escherichia coli [10] = assay: microbe, parasite or virus in culture; format: functional; conditions: BL21 (DE3), dose 5 µg/ml, time 16-20 hrs; remark: listed apart in the source

Row | SMILES | inhibition (Bacteria) [%] | inhibition zone (IZ) (Escherichia coli [1]) [mm] | Ki [2] [nM] | viability at 24 h [3] [%] | viability at 24 h [4] [%] | MIC (Escherichia coli [5]) [µg/mL] | MIC (Escherichia coli [6]) [µg/mL] | MIC (Escherichia coli [7]) [µg/mL] | pKa at 100 µM (physchem) | Ki [8] [nM] | MIC (Escherichia coli [9]) [µg/mL] | MIC (Escherichia coli [10]) [µg/mL]
1 | OB(O)c1cccc(Cn2cc(-c3ccccc3)nn2)c1 | 69 | 29.6 | 166 | > 80 | > 80 |  |  |  |  |  |  | 
2 | CC(C)(C)c1cn(Cc2cccc(B(O)O)c2)nn1 | 50 | 33.5 | 280 |  |  | 0.5 (≈ 1.93 µM) | 0.12 (≈ 0.463 µM) | > 64 |  |  |  | 
3 | O=[N+]([O-])c1cc(B(O)O)c(F)cc1F |  | 29.3 |  |  |  |  |  |  | 5.98 |  |  | 
4 | O=S(=O)(NCB(O)O)c1ccc(-c2nnn[nH]2)cc1C(F)(F)F |  |  |  |  |  |  |  |  |  | 0.05 |  | 
5 | NCc1ccc(F)c(B(O)O)c1 |  | 19.9 |  |  |  |  |  |  |  |  |  | 
6 | OB(O)c1cccc(Cn2cc(-c3cccs3)nn2)c1 | 85 | 33.7 | 67 | > 80 | > 80 | ≤ 0.06 |  | > 64 |  |  | ≤ 0.06 | ≤ 0.06
7 | OB(O)c1ccc(Cn2cc(-c3ccsc3)nn2)cc1 | 53 | 27.6 | 219 | > 80 | > 80 |  |  |  |  |  |  | 
8 | OB(O)c1cccc(Cn2cc(-c3ccsc3)nn2)c1 | 92 | 32 | 32 |  |  | ≤ 0.06 |  | > 64 |  |  | ≤ 0.06 | ≤ 0.06
9 | [N-]=[N+]=Nc1ccc(F)c(B(O)O)c1 | 37 | 25.3 | 570 |  |  | 0.5 (≈ 2.76 µM) | 0.25 (≈ 1.38 µM) | > 64 | 6.87 |  | 1 (≈ 5.53 µM) | 1 (≈ 5.53 µM)
10 | CCC1CC(=O)CCN1c1ccccc1B(O)O (stereo not given) |  | 18.7 |  |  |  |  |  |  |  |  |  | 
11 | Nc1cc(B(O)O)cc([N+](=O)[O-])c1 |  | 26.9 |  |  |  |  |  |  |  |  |  | 
12 | COc1ccc(-c2cn(-c3cccc(B(O)O)c3)nn2)cc1 | 5.9 | 30.1 |  |  |  |  |  |  |  |  |  | 
13 | CC(C)(C)c1cn(-c2cccc(B(O)O)c2)nn1 | 14 | 32.7 | 660 |  |  |  |  |  |  |  |  | 
14 | OB(O)c1cccc(-n2cc(-c3cccs3)nn2)c1 | 20 | 31.8 | 710 | > 80 | > 80 |  |  |  |  |  |  | 
15 | OB(O)c1cccc(Cn2cc(C3CC3)nn2)c1 | 30 | 30.9 | 515 |  |  |  |  |  |  |  |  | 
16 | OB(O)c1ccc(Cn2cc(-c3cccnc3)nn2)cc1 | 59 | 23.7 |  |  |  |  |  |  |  |  |  | 
17 | OB(O)c1cccc(-n2cc(-c3ccsc3)nn2)c1 | 75 | 29.9 | 38 | > 80 | > 80 | 0.25 (≈ 0.922 µM) | 0.12 (≈ 0.443 µM) | > 64 | 8.31 |  | 0.25 (≈ 0.922 µM) | 1 (≈ 3.69 µM)
18 | OB(O)c1cc(-n2cc(-c3ccsc3)nn2)ccc1F | 35 | 39.8 | 800 |  |  | ≤ 0.06 | ≤ 0.06 | > 64 | 7.61 |  | 0.12 (≈ 0.415 µM) | 1 (≈ 3.46 µM)
19 | [N-]=[N+]=Nc1cc(B(O)O)c(F)cc1F | 0 | 23.4 | 7800 | > 80 | > 80 | 16 (≈ 80.4 µM) | 0.12 (≈ 0.603 µM) | > 64 | 6.27 |  | ≤ 0.06 | 8 (≈ 40.2 µM)
20 | OB(O)c1cccc(-n2cc(-c3ccccc3)nn2)c1 | 18 | 26.2 |  |  |  |  |  |  |  |  |  | 
21 | Cc1ccc(F)c(B(O)O)c1 |  | 29.6 |  |  |  |  |  |  |  |  |  | 
22 | CCOC(=O)c1cn(-c2cccc(B(O)O)c2)nn1 | 25 | 30 |  | > 80 | > 80 | 2 (≈ 7.66 µM) | 1 (≈ 3.83 µM) | > 64 |  |  |  | 
23 | CCOC(=O)c1cn(Cc2cccc(B(O)O)c2)nn1 | 7 | 31.8 | 900 |  |  |  |  |  |  |  |  | 
24 | OB(O)c1cccc(Cn2cc(Cc3ccccc3)nn2)c1 | 48 | 23.6 |  |  |  |  |  |  |  |  |  | 
25 | OB(O)c1cccc(Cn2cc(-c3ccccn3)nn2)c1 | 61 | 25.9 |  |  |  |  |  |  |  |  |  | 
26 | COc1ccc(-c2cn(Cc3cccc(B(O)O)c3)nn2)cc1 | 7 | 25.6 | 860 | > 80 | > 80 |  |  |  |  |  |  | 
